CAL PDZ FP-1 – CAL PDZ peptide-binding inhibitors, primary screen, biochemical, fluorescence polarization, Cer-tagged CAL PDZ, HTS | 0.02% of 330,000 active | purified CAL PDZ, TMR-peptide fluorescence polarization, 1 h | inhibition, % at 20 µM | AID 504414, 2011;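 active = highest replicate inhibition of at least 40%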
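Test system: tagged CAL PDZ domain / Buffer or medium: sodium phosphate/NaCl buffer pH 7.4 with TCEP, IgG, Thesit / Reagent: TMR-labelled reporter peptide T*-PRC34 bound in PDZ groove / Compound dosing: single point, 20 µM / Schedule: 1 h incubation at room temperature before polarization reading / Technique: fluorescence polarization (mP) / Benchmarks: unlabelled peptide, DMSO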
dFosB act – activators of delta FosB homodimer, primary screen, biochemical, fluorescence polarization, TAMRA-CDK5 oligo, single point; Protein FosB (Mus musculus), P13346; purified delta FosB; percent of positive-control signal above neutral wells; activation, % at 25 µM; 0.99% of 340,000 active; AID 493131, 2011;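 active = mean activation above about 17%, with every replicate also reaching it, limit read from the data, passing the limit was not always enough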
PKA-R1A activ – activators of PKA-R1A holoenzyme, primary screen, biochemical, fluorescence polarization, Cy5-IP20, bovine R1A, mouse PKAc. cAMP-dependent protein kinase type I-alpha regulatory subunit (Bos taurus) + …. PKA-R1A dissociation; scaled: DMSO 0%, 113 µM cGMP 100%. activation, % at 11.4 µM. 0.083% of 340,000 active. AID 504707, 2011;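 active = percent activation above the mean of all tested compounds plus 3 SD, cut at about 19% in these data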;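 note: higher means more PKAc released from R1A so a rise in polarization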
NTR1 ag – agonists of human NTR1, primary screen, imaging, U2OS cells, beta-arrestin-GFP, high content; Neurotensin receptor type 1 (Homo sapiens), P30989; NTR1-U2OS beta-arrestin-GFP spot imaging, agonist mode; activation, % at 20 µM; 0.17% of 330,000 active; AID 493036, 2011;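 active = activation at or above 40% of the spot to cytoplasm intensity ratio, with at least 20 cells analyzed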
CAL PDZ FP-2 – untagged CAL PDZ binding inhibitors, primary screen, biochemical, fluorescence polarization, HTS; Golgi-associated PDZ and coiled-coil motif-containing protein (Homo sapiens), Q9HD26; purified CAL PDZ, TMR-peptide fluorescence polarization, 1 h; inhibition, % at 24.9 µM; 0.92% of 300,000 active;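 active = mean inhibition of at least 30% with at least half of replicates also reaching 30%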
PKA-R2B activ – activators of PKA-R2B holoenzyme, primary screen, biochemical, fluorescence polarization, Cy5-IP20, human; cAMP-dependent protein kinase catalytic subunit beta (Homo sapiens) + cAMP-dependent …; PKA-R2B holoenzyme dissociation; R2B truncated from residue 108, S112A mutant; 0% DMSO only, 100% 113 µM cGMP; activation, % at 11.4 µM; 0.079% of 340,000 active; AID 504700, 2011;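 active = activation above a cutoff set at the mean over all compounds plus 3 SD, cut at about 18% in these data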;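 note: higher means more holoenzyme dissociation and a rise in polarization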
Target sequence (P31323 whole entry, looked up, other chains not shown, the tested form may be a part): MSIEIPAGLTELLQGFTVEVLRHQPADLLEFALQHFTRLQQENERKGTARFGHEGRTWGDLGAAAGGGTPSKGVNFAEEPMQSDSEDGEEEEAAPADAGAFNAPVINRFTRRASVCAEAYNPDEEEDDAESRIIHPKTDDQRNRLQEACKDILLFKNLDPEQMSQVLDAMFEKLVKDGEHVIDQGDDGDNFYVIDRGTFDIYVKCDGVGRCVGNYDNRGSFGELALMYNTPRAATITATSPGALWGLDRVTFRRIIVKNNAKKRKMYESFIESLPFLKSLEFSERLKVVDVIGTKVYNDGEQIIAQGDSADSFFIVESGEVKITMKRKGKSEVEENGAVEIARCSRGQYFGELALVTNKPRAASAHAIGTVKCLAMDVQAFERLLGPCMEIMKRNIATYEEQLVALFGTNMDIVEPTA
A number is an active result. Rows were chosen to be rich in hits. Some 2% of all compounds tested hit in one or more screens of this group.

`Cc1ccc(-c2noc(C3CCCN(C(=O)c4ccccc4)C3)n2)o1` (centres undefined) gave dFosB act inactive, PKA-R1A activ inactive, NTR1 ag inactive, CAL PDZ FP-2 inactive and PKA-R2B activ inactive.
For COc1ccc(CNC(=O)C2CCN(S(=O)(=O)c3cccc4nsnc34)CC2)cc1 the results were CAL PDZ FP-1 inactive, dFosB act inactive, PKA-R1A activ inactive, NTR1 ag inactive, CAL PDZ FP-2 37 and PKA-R2B activ inactive.
`Cc1cccc(Nc2nc(N)nc(N)c2N=O)c1` gave CAL PDZ FP-1 inactive, dFosB act inactive, PKA-R1A activ inactive, CAL PDZ FP-2 71 and PKA-R2B activ inactive.
Screening Cc1nc(C)c(CC(=O)N/N=C/c2ccc(O)cc2)c(=O)[nH]1 returned CAL PDZ FP-1 inactive, dFosB act inactive, PKA-R1A activ inactive, NTR1 ag inactive, CAL PDZ FP-2 56 and PKA-R2B activ inactive.
O=C(c1cc(COc2ccccc2)on1)N1CCCC(CN2CCOCC2)C1 (centres undefined) was read as CAL PDZ FP-1 inactive, dFosB act inactive, PKA-R1A activ inactive, NTR1 ag inactive, CAL PDZ FP-2 53 and PKA-R2B activ inactive.
Screening CCN1CCN(c2ccc(S(=O)(=O)N3CCOCC3)cc2NC(=O)C2CCC(C(C)(C)C)CC2)CC1 (centres undefined) returned CAL PDZ FP-1 inactive, dFosB act inactive, PKA-R1A activ inactive, CAL PDZ FP-2 73 and PKA-R2B activ inactive.
For CCC(C(=O)NCCCN1CC(C)CC(C)C1)n1ncn2c(cc3occc32)c1=O (centres undefined) the results were CAL PDZ FP-1 inactive, dFosB act inactive, PKA-R1A activ inactive, NTR1 ag inactive, CAL PDZ FP-2 inactive and PKA-R2B activ inactive.
`Cn1cc(Br)c(C(=O)Nc2sc3c(c2C(N)=O)CCCC3)n1` gave CAL PDZ FP-1 inactive, dFosB act inactive, PKA-R1A activ inactive, NTR1 ag inactive and PKA-R2B activ inactive.
For Cc1ccc(CNS(=O)(=O)c2c(C(=O)N3CCCCCC3)c(C)n(C)c2C)cc1 the results were CAL PDZ FP-1 inactive, dFosB act inactive, PKA-R1A activ inactive, NTR1 ag inactive, CAL PDZ FP-2 75.6 and PKA-R2B activ inactive.
For Cc1cc2ccccc2cc1CN1CCOCC1 the results were CAL PDZ FP-1 inactive, dFosB act inactive, PKA-R1A activ inactive, NTR1 ag inactive, CAL PDZ FP-2 inactive and PKA-R2B activ inactive.
`COc1cccc(OC)c1C(=O)Nc1cccc(C(C)=O)c1` gave CAL PDZ FP-1 inactive, dFosB act inactive, PKA-R1A activ inactive, NTR1 ag inactive, CAL PDZ FP-2 53 and PKA-R2B activ inactive.
`O=C(NNC(=O)C1CC1)c1cc(=O)[nH]c2ccccc12` gave CAL PDZ FP-1 inactive, dFosB act inactive, PKA-R1A activ inactive, NTR1 ag inactive, CAL PDZ FP-2 inactive and PKA-R2B activ inactive.
For Cc1ccc(CNC(=O)c2ccc(N3CCC4(CC3)CC(c3ccccc3)=NO4)c(NC(=O)c3c(Cl)cccc3Cl)c2)cc1 the results were CAL PDZ FP-1 inactive, dFosB act inactive, PKA-R1A activ inactive, NTR1 ag inactive, CAL PDZ FP-2 51 and PKA-R2B activ inactive.
For COc1ccc(-c2csc(N(C)C(=O)c3ccco3)n2)cc1 the results were CAL PDZ FP-1 inactive, dFosB act inactive, PKA-R1A activ inactive, NTR1 ag inactive, CAL PDZ FP-2 inactive and PKA-R2B activ inactive.
CCc1noc(C)c1C(=O)NC1CCCc2c1cnn2-c1ccc(C(C)(C)C)cc1 (centres undefined) was read as CAL PDZ FP-1 inactive, dFosB act inactive, PKA-R1A activ inactive, NTR1 ag inactive, CAL PDZ FP-2 inactive and PKA-R2B activ inactive.
CN1C(=O)c2ccccc2C(C(=O)O)C1c1cn(C)c2ccccc12 (centres undefined) was read as dFosB act inactive, PKA-R1A activ inactive, NTR1 ag inactive, CAL PDZ FP-2 41.5 and PKA-R2B activ inactive.
`O=C(COc1ccc(C(=O)NCCN2CCOCC2)cc1)Nc1cccc(C(F)(F)F)c1` gave CAL PDZ FP-1 inactive, dFosB act inactive, PKA-R1A activ inactive, NTR1 ag inactive, CAL PDZ FP-2 inactive and PKA-R2B activ inactive.
`COc1cccc(-c2nn(-c3ccc(C)cc3)cc2C(=O)N(C)CC(=O)Nc2cccc(F)c2)c1` gave CAL PDZ FP-1 inactive, dFosB act inactive, PKA-R1A activ inactive, NTR1 ag inactive, CAL PDZ FP-2 47 and PKA-R2B activ inactive.
`C#CCOCCOCCOCCNc1nc(N2CCN(C(=O)CCCCCCCCCCNC(=O)Cn3cc(CCCCCN)nn3)CC2)nc(N2CCN(C(=O)CCCCCCCCCCNC(=O)[C@H]([C@@H](C)CC)n3cc(CCCCN=C(N)N)nn3)CC2)n1` gave CAL PDZ FP-1 inactive, dFosB act inactive, PKA-R1A activ inactive, NTR1 ag inactive, CAL PDZ FP-2 inactive and PKA-R2B activ 21.
O=[N+]([O-])c1ccc(NC(c2ccccc2)c2ccc3cccnc3c2O)cc1 (centres undefined) was read as CAL PDZ FP-1 inactive, dFosB act inactive, PKA-R1A activ inactive, CAL PDZ FP-2 91 and PKA-R2B activ inactive.
COc1ccccc1NC(=O)Cn1nc(-c2ccncc2)nc1SCC(=O)NC1CCCC1 was read as CAL PDZ FP-1 inactive, dFosB act inactive, PKA-R1A activ inactive, NTR1 ag inactive, CAL PDZ FP-2 36.2 and PKA-R2B activ inactive.
Screening Cc1ccc(S(=O)(=O)/N=C(/c2ccccc2)N2CCOCC2)cc1 returned CAL PDZ FP-1 inactive, dFosB act inactive, PKA-R1A activ inactive, NTR1 ag inactive, CAL PDZ FP-2 inactive and PKA-R2B activ inactive.
`CC1CCCCC1NS(=O)(=O)CCNC(=O)c1ccccc1` (centres undefined) gave CAL PDZ FP-1 inactive, dFosB act inactive, PKA-R1A activ inactive, NTR1 ag inactive, CAL PDZ FP-2 35 and PKA-R2B activ inactive.
For COc1cc2c(cc1OC)C(c1ccc(Br)cc1)CC(=O)N2 (centres undefined) the results were dFosB act inactive, PKA-R1A activ inactive, NTR1 ag inactive, CAL PDZ FP-2 62 and PKA-R2B activ inactive.
For COC(=O)CSC(C(=O)Nc1ccc(C)c(C)c1)c1ccccc1 (centres undefined) the results were CAL PDZ FP-1 inactive, dFosB act inactive, PKA-R1A activ inactive, NTR1 ag inactive, CAL PDZ FP-2 inactive and PKA-R2B activ inactive.
`O=C(O)C1(Nc2ccc(Br)cc2)CCCC1` gave CAL PDZ FP-1 inactive, dFosB act inactive, PKA-R1A activ inactive, CAL PDZ FP-2 inactive and PKA-R2B activ inactive.
`CCOc1ccc(NC(=S)N(CCN2CCOCC2)Cc2cc3cc4c(cc3[nH]c2=O)OCO4)cc1` gave CAL PDZ FP-1 inactive, dFosB act inactive, PKA-R1A activ inactive, NTR1 ag inactive, CAL PDZ FP-2 63 and PKA-R2B activ inactive.

Source: PubChem (several laboratories)
